According to ChEMBL document CHEMBL2093137, “WHO-TDR NTD Screening”:
Values after ≈ are worked out from the molar mass of the structure shown.

How the values were obtained:
Onchocerca ochengi [1] = assay: (§1) WHO-TDR: Onchocerciasis; assay type: functional; design: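 at 12.5 µM on microfilariae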
Summary of the method: (§2)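 A diverse library of 10,000 compounds from Life Chemicals, filtered for drug-likeness and reactive groups, was screened against whole microfilariae of Onchocerca ochengi or Onchocerca lienalis. These animal pathogens served as stand-ins for the human parasite. Activity is given as percent inhibition and as IC50.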

[2] = system: Trypanosoma brucei brucei; assay: WHO-TDR: Human African Trypanosomiasis (HAT); assay type: functional, organism-based; details: Squib-427
Summary of the method: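 Following previously published standard procedures, with reference drugs as positive controls, a whole-organism assay was run against bloodstream-form Trypanosoma brucei, Squib 427 strain. The compounds, 10,000 in all, came from a diverse Life Chemicals library filtered for drug-likeness and reactive groups. Reported values are IC50 for antiparasitic potency.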

Onchocerca ochengi [3] = assay: as §1; assay type: functional; design: concentration or dose not given beside the values; summary of the method: as §2; remark: listed apart in the source
Schistosoma mansoni = assay: WHO-TDR: Schistosomiasis; assay type: functional; design: concentration or dose not given beside the values
Summary of the method: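 A diverse library of 10,000 compounds from Life Chemicals, filtered for drug-likeness and reactive groups, was screened against whole larval and/or adult Schistosoma mansoni worms of the Puerto Rican strain. Previously published standard procedures were followed, with a reference drug as positive control. Activity is given as percent inhibition and as IC50.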

[4] = WHO-TDR: Cytotoxicity; assay type: toxicity, cell-based; details: human, MRC5 cells
Plasmodium falciparum K1 = assay: WHO-TDR: Malaria; assay type: functional, organism-based, Homo sapiens; details: Erythrocyte
Summary of the method: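 Life Chemicals supplied the diverse library of 10,000 compounds, which had been filtered for drug-likeness and reactive groups. Each was screened against the K1 strain of Plasmodium falciparum at its intra-erythrocytic stage in human red blood cells, using previously published standard procedures and a reference drug as positive control. The table reports IC50 for antiplasmodial potency.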

Trypanosoma cruzi = assay: WHO-TDR: Chagas disease; assay type: functional, organism-based, Homo sapiens; details: MRC5
Summary of the method: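 A diverse library of 10,000 compounds from Life Chemicals, filtered for drug-likeness and reactive groups, was screened against intracellular amastigotes of Trypanosoma cruzi Tulahuen CL2 beta-galactosidase strain. The parasites were grown in MRC-5SV2 human lung fibroblast host cells, and a reference drug served as positive control under previously published standard procedures. Antiparasitic potency is given as IC50.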

Leishmania infantum = assay: WHO-TDR: Leishmaniasis; assay type: functional, organism-based, Mus musculus; details: Macrophage
Summary of the method: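 IC50 values describe antiparasitic potency in this whole-organism screen. Leishmania infantum MHOM/MA(BE)/67 amastigotes were tested inside murine peritoneal macrophages against a 10,000-compound diverse Life Chemicals library. A reference drug served as positive control.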

Row | SMILES | % Inhibition (Onchocerca ochengi [1]) [%] | IC50 [2] [µg/mL] | % Inhibition (Onchocerca ochengi [3]) [%] | % Inhibition (Schistosoma mansoni) [%] | IC50 [4] [µg/mL] | IC50 (Plasmodium falciparum K1) [µg/mL] | IC50 (Trypanosoma cruzi) [µg/mL] | IC50 (Leishmania infantum) [µg/mL]
1 | O=C(CC1CCCCN1S(=O)(=O)c1ccc(Cl)cc1)NCCC1=CCCCC1 (stereo not given) | 0 | 4.23 (≈ 9.95 µM) | 0 | 0 | 12.7 (≈ 30 µM) | > 12.7 | 0.517 (≈ 1.22 µM) | 6.6 (≈ 15.5 µM)
2 | CCCc1cc(=O)[nH]c(-n2nc(C)cc2NC(=O)C2CC(=O)N(c3ccc(C)c(C)c3)C2)n1 (stereo not given) | 50 | 3.99 (≈ 8.9 µM) | 0 | 0 | 4.51 (≈ 10 µM) | > 13.5 | 1.28 (≈ 2.86 µM) | 4.36 (≈ 9.71 µM)
3 | COc1ccc(Cl)cc1C(=O)Nc1cc(C)nn1-c1nc2c(c(=O)[nH]1)CCC2 | 0 | 0.388 (≈ 0.97 µM) | 0 | 50 | 0.685 (≈ 1.71 µM) | > 12 | 0.361 (≈ 0.902 µM) | 6.21 (≈ 15.5 µM)
4 | CN1CCN(C(CNC(=O)CCc2ccccc2)c2ccsc2)CC1 (stereo not given) | 0 | > 10.7 | 0 | 0 | > 10.7 | > 10.7 | 0.498 (≈ 1.39 µM) | > 10.7
5 | CCc1ccc2nc(N(CCN(CC)CC)C(=O)Cc3ccc4c(c3)OCO4)sc2c1 | 0 | 0.457 (≈ 1.04 µM) | 0 | 0 | > 14.3 | 4.52 (≈ 10.3 µM) | 3.61 (≈ 8.21 µM) | 7.4 (≈ 16.8 µM)
6 | CN(C)C(CNS(=O)(=O)c1cc(Cl)ccc1Cl)c1ccsc1 (stereo not given) | 100 | 3.82 (≈ 10.1 µM) | 0 | 0 | > 11.4 | 7.08 (≈ 18.7 µM) | > 11.4 | > 11.4
7 | O=S(=O)(Nc1nc2c(Cl)cccc2s1)c1ccc(Cl)s1 | 100 | > 11 | 0 | 0 | > 11 | > 11 | 10.4 (≈ 28.5 µM) | > 11
8 | CC1CCN(C(C)CNC(=O)Nc2cccc(Cl)c2)CC1 (stereo not given) | 50 | 0.301 (≈ 0.971 µM) | 0 | 0 | > 9.29 | 1.01 (≈ 3.26 µM) | > 9.29 | 4.81 (≈ 15.5 µM)
9 | Cc1c(S(=O)(=O)CCNC(=O)NC2CCCCC2)c2ccccc2n1Cc1ccc(F)cc1 | 100 | > 14.1 | 0 | 0 | > 14.1 | > 14.1 | > 14.1 | > 14.1
10 | Cc1cc(=O)[nH]c(-n2nc(C)cc2NC(=O)C2c3ccccc3Oc3ccccc32)n1 | 0 | 0.876 (≈ 2.12 µM) | 0 | 50 | 0.504 (≈ 1.22 µM) | 0.657 (≈ 1.59 µM) | < 0.124 | 4.01 (≈ 9.71 µM)
11 | COc1ccc(CCC(=O)NCC(c2ccsc2)N2CCc3ccccc3C2)cc1 (stereo not given) | 100 | 4.13 (≈ 9.83 µM) | 0 | 0 | > 12.6 | 6.14 (≈ 14.6 µM) | 4.15 (≈ 9.87 µM) | > 12.6
12 | O=C(CC1CSc2nccc(=O)n21)Nc1cc(C(F)(F)F)cc(C(F)(F)F)c1 (stereo not given) | 100 | > 12.7 | 0 | 0 | > 12.7 | > 12.7 | > 12.7 | > 12.7
13 | CC(C)CCN1C(=O)CCc2cc(NC(=O)c3cccc(Br)c3)ccc21 | 100 | 3.5 (≈ 8.42 µM) | 0 | 0 | > 12.5 | > 12.5 | 3.35 (≈ 8.08 µM) | > 12.5
14 | CC(C)CN1C(=O)C(C)(C)COc2cc(NS(=O)(=O)c3ccccc3Br)ccc21 | 100 | 4.62 (≈ 9.6 µM) | 0 | 0 | > 14.4 | > 14.4 | 4.3 (≈ 8.93 µM) | > 14.4
15 | Cc1nn2c(=O)[nH]c(SCc3ccccn3)nc2c1-c1ccccc1 | 100 | > 10.5 | 0 | 0 | > 10.5 | > 10.5 | > 10.5 | > 10.5
